Assay results taken from ChEMBL document CHEMBL1139860, “Cytotoxic germacranolides and acyclic diterpenoides from the seeds of Carpesium triste” (J Nat Prod, 2007).
In brackets after ≈: the same amount, converted by molar mass.

Columns and labels:
Type in all cases: cell-based
HL-60 = assay: Cytotoxicity against human HL60 cells after 48 hrs; details: HL-60, 48 h
Procedure, shortened: (§1)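 SRB assay. Exponentially growing cells were seeded at 5 × 10^3 per well and incubated 24 h, then exposed 48 h to 5-6 concentrations per run, with vincristine sulfate as positive control. Extracted dye absorbance was read at 515 nm. Percent survival was calculated against untreated cells set at 100%. Done in triplicate.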

[1] = Cytotoxicity against human L02 cells after 48 hrs; details: L02, 48 h; procedure, shortened: as §1
[2] = Cytotoxicity against human SMMC7721 cells after 48 hrs; details: SMMC-7721, 48 h; procedure, shortened: as §1

Compound: C=C1C(=O)O[C@H]2[C@H]1[C@@H](OC(=O)/C(C)=C\C)C(=O)[C@H](C)CCC[C@](C)(O)[C@@H]2OC(=O)C(C)C
- IC50 (HL-60): 3.4 µg/mL (≈ 7.55 µM)
- IC50 [1]: 72.4 µg/mL (≈ 161 µM)
- IC50 [2]: 46.3 µg/mL (≈ 103 µM)

Compound: C=C1C(=O)O[C@H]2[C@H]1[C@@H](OC(=O)C(C)C)[C@H](O)[C@H](C)CCC(=O)[C@](C)(O)[C@@H]2OC(=O)C(C)C
- IC50 (HL-60): 3.2 µg/mL (≈ 7.04 µM)
- IC50 [1]: 42.3 µg/mL (≈ 93.1 µM)
- IC50 [2]: 33.5 µg/mL (≈ 73.7 µM)

Compound: CC(=O)OC/C(=C\CC/C(C)=C/CO)CCC[C@H](C)[C@H](O)CC=C(C)C
- IC50 (HL-60): > 100 µg/mL
- IC50 [1]: > 100 µg/mL
- IC50 [2]: > 100 µg/mL

Compound: C=C1C(=O)O[C@H]2[C@H]1[C@@H](O)[C@H](OC(=O)CC(C)C)[C@H](C)CCC(=O)[C@](C)(O)[C@@H]2OC(=O)C(C)CC (stereo not given in full)
- IC50 (HL-60): 10.3 µg/mL (≈ 21.3 µM)
- IC50 [1]: 57.5 µg/mL (≈ 119 µM)
- IC50 [2]: 29.7 µg/mL (≈ 61.5 µM)

Compound: CC(C)=CC[C@@H](O)[C@@H](C)CCC/C(C)=C/CC/C(C)=C/CO
- IC50 (HL-60): 42.4 µg/mL (≈ 137 µM)
- IC50 [1]: > 100 µg/mL
- IC50 [2]: > 100 µg/mL

Compound: CC(=O)OC/C=C(\C)CC/C=C(/CCC[C@H](C)[C@H](O)CC=C(C)C)COC(C)=O
- IC50 (HL-60): 20.2 µg/mL (≈ 49.4 µM)
- IC50 [1]: 31.3 µg/mL (≈ 76.6 µM)
- IC50 [2]: 12.5 µg/mL (≈ 30.6 µM)

Compound: C=C1C(=O)O[C@H]2[C@H]1[C@@H](O)[C@H](OC(=O)CC(C)C)[C@H](C)CCC(=O)[C@](C)(O)[C@@H]2OC(=O)C(C)C
- IC50 (HL-60): 1.7 µg/mL (≈ 3.63 µM)
- IC50 [1]: 23.1 µg/mL (≈ 49.3 µM)
- IC50 [2]: 44.8 µg/mL (≈ 95.6 µM)

Compound: C=C1C(=O)O[C@H]2[C@H]1[C@@H](OC(=O)C(C)C)C(=O)[C@H](C)CCC[C@](C)(O)[C@@H]2OC(=O)C(C)C [INCASPITOLIDE A]
- IC50 (HL-60): 11.8 µg/mL (≈ 26.9 µM)
- IC50 [1]: 86.4 µg/mL (≈ 197 µM)
- IC50 [2]: 97.1 µg/mL (≈ 221 µM)

Compound: C=C1C(=O)O[C@H]2[C@H]1[C@@H](O)[C@H](OC(=O)C(C)C)[C@H](C)CCC(=O)[C@](C)(O)[C@@H]2OC(=O)C(C)C [INCASPITOLIDE D]
- IC50 (HL-60): 14.3 µg/mL (≈ 31.5 µM)
- IC50 [1]: 95.7 µg/mL (≈ 211 µM)
- IC50 [2]: 62.5 µg/mL (≈ 138 µM)

Compound: CC[C@]1(O)C[C@H]2CN(CCc3c([nH]c4ccccc34)[C@@](C(=O)OC)(c3cc4c(cc3OC)N(C=O)[C@H]3[C@@](O)(C(=O)OC)[C@H](OC(C)=O)[C@]5(CC)C=CCN6CC[C@]43[C@@H]65)C2)C1.O=S(=O)(O)O [VINCRISTINE SULFATE]
- IC50 (HL-60): 11.2 µg/mL
- IC50 [1]: 28.4 µg/mL
- IC50 [2]: 26.7 µg/mL
